ChEMBL document CHEMBL4359827 (ACS Med Chem Lett, 2019)
pIC50: −log10 of the molar value.

Assays:
[1] = target: T1, Indoleamine 2,3-dioxygenase 1 (Homo sapiens, UniProt P14902); assay: Inhibition of IDO in human HeLa cells using tryptophan as substrate measured after 48 hrs in presence of INF gamma microplate reader analysis; assay type: cell-based
[2] = target: T1, Indoleamine 2,3-dioxygenase 1; assay: Inhibition of human IDO1 expressed in Escherichia coli Rosetta measured after 1 hr by microplate reader analysis
[3] = target: Tryptophan 2,3-dioxygenase (Homo sapiens, UniProt P48775); assay: Inhibition of human TDO expressed in Escherichia coli Rosetta measured after 1 hr microplate reader analysis
Tryptophan 2,3-dioxygenase, sequence (P48775 whole entry): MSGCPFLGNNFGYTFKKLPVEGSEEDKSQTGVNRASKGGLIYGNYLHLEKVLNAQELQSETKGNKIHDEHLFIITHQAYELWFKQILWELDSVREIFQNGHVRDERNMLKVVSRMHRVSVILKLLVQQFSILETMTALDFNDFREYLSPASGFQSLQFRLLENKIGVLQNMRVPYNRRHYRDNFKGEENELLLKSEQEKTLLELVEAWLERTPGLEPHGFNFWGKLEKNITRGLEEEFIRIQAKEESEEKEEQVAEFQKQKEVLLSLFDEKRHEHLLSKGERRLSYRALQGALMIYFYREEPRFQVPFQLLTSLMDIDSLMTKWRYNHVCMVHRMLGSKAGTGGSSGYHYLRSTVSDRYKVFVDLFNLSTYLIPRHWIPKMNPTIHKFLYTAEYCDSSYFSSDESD

[4] = Protein binding in mouse plasma measured after 2 to 6 hrs by rapid equilibrium dialysis; assay type: ADME, cell-free; conditions: read-out: PPB (converted)
[5] = AUC in Beagle dog at 2 mg/kg via oral gavage measured upto 24 hrs; assay type: ADME, organism-based, Canis lupus familiaris; design: time < 24 hr, dose 2 mg/kg, route oral; conditions: in vivo
MC-38 [6] = assay: Antitumour activity against MC38 cells xenografted in humanized PD1 transgenic mouse assessed as tumour growth inhibition at 50 mg/kg, po bid for 14 days by digital caliper method relative to control; assay type: functional; conditions: MC-38, po, 336 h, read-out: TGI
Outline: (§1)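 MC38 tumors implanted in hPD1 transgenic mice. Compound given orally at 20 or 50 mg/kg, bid × 14. Tumor growth inhibition (TGI) was calculated against control. Body weight was monitored.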

[7] = Half-life in Beagle dog at 2 mg/kg via oral gavage measured upto 24 hrs; assay type: ADME, organism-based, Canis lupus familiaris; conditions: in vivo
[8] = Protein binding in dog plasma measured after 2 to 6 hrs by rapid equilibrium dialysis; assay type: ADME, cell-free, Canis lupus familiaris; conditions: read-out: PPB (converted)
[9] = Oral bioavailability in Sprague-Dawley rat at 10 mg/kg measured upto 24 hrs; assay type: ADME, organism-based; conditions: in vivo
[10] = AUC in C57BL/6 mouse at 10 mg/kg via oral gavage measured upto 24 hrs; assay type: ADME, organism-based; design: time < 24 hr, dose 10 mg/kg, route oral; conditions: in vivo
[11] = AUC in Sprague-Dawley rat at 10 mg/kg via oral gavage measured upto 24 hrs; assay type: ADME, organism-based; design: time < 24 hr, dose 10 mg/kg, route oral; conditions: in vivo
[12] = Oral bioavailability in Beagle dog at 2 mg/kg measured upto 24 hrs; assay type: ADME, organism-based, Canis lupus familiaris; conditions: in vivo
[13] = Half-life in Sprague-Dawley rat at 10 mg/kg via oral gavage measured upto 24 hrs; assay type: ADME, organism-based; conditions: in vivo
[14] = Protein binding in human plasma measured after 4 hrs by rapid equilibrium dialysis; assay type: ADME, cell-free; conditions: read-out: PPB (converted)
[15] = Half-life in C57BL/6 mouse at 10 mg/kg via oral gavage measured upto 24 hrs; assay type: ADME, organism-based; conditions: in vivo
MC-38 [16] = assay: Antitumour activity against MC38 cells xenografted in humanized PD1 transgenic mouse assessed as tumour growth inhibition at 20 mg/kg, po bid for 14 days by digital caliper method relative to control; assay type: functional; conditions: MC-38, po, 336 h, read-out: TGI; outline: as §1
[17] = Half-life in rat liver microsomes; assay type: ADME, Microsome
[18] = Cmax in Sprague-Dawley rat at 10 mg/kg via oral gavage measured upto 24 hrs; assay type: ADME, organism-based; design: dose 10 mg/kg, route oral; conditions: in vivo
MC-38 [19] = assay: Synergistic antitumour activity against MC38 cells xenografted in humanized PD1 transgenic mouse assessed as tumour growth inhibition at 20 to 50 mg/kg, po bid for 14 days pretreated with SHR-1210 at 5 mg/kg, ip qod for 8 days by digital caliper method relative to control
[20] = Half-life in human liver microsomes; assay type: ADME, Microsome
Mus musculus = assay: Reduction in plasma kynurenine levels in C57BL/6 mouse at 100 mg/kg, s.d ig measured after 2 hrs relative to control; assay type: ADME, organism-based; design: scale not given: the % may be the effect or the level left; conditions: in vivo, po
[21] = Cmax in Beagle dog at 2 mg/kg via oral gavage measured upto 24 hrs; assay type: ADME, organism-based, Canis lupus familiaris; design: dose 2 mg/kg, route oral; conditions: in vivo
[22] = Cmax in C57BL/6 mouse at 10 mg/kg via oral gavage measured upto 24 hrs; assay type: ADME, organism-based; design: dose 10 mg/kg, route oral; conditions: in vivo
[23] = Oral bioavailability in C57BL/6 mouse at 10 mg/kg measured upto 24 hrs; assay type: ADME, organism-based; conditions: in vivo

T1 sequence (P14902 whole entry): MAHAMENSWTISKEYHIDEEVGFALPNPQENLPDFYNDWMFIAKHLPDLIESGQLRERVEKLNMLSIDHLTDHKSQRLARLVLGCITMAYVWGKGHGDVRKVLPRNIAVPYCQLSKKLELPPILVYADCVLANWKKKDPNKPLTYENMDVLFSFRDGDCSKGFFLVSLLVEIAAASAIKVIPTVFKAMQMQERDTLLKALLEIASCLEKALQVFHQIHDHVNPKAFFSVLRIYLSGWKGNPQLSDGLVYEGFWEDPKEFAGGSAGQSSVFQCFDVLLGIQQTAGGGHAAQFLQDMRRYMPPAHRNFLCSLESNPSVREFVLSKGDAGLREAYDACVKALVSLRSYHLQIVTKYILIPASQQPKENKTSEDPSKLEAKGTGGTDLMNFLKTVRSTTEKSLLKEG

`Fc1cccc2c1C(C1CCN(c3ccc(N4CCOCC4)cc3)CC1)n1cncc1-2` (stereo not drawn) showed a pIC50 [1] of 5.77, a pIC50 [2] of 6.45 and a pIC50 [3] of 5.99.
Work on `Fc1cccc2c1C(C1CCN(c3ccc(-c4cccnc4)cc3)CC1)n1cncc1-2` (stereo not drawn) yielded a pIC50 [1] of 6.62, a pIC50 [2] of 7.15 and a pIC50 [3] of 6.74.
Compound `Fc1cccc2c1C(C1CCN(c3nccs3)CC1)n1cncc1-2` (stereo not drawn) has a pIC50 [1] of 6.24, a pIC50 [2] of 6.53 and a pIC50 [3] of 6.23.
Compound `Cc1cc(N2CCC(C3c4c(F)cccc4-c4cncn43)CC2)ccc1-c1cnn(C)c1` (stereo not drawn) has a pIC50 [1] of 6.92, a pIC50 [2] of 7.85 and a pIC50 [3] of 6.94.
For `Fc1cccc2c1C(C1CCNCC1)n1cncc1-2` (stereo not drawn), the pIC50 [2] was < 5.00 and the pIC50 [3] was < 5.00.
`Fc1cccc2c1C(C1CCN(c3ccccc3)CC1)n1cncc1-2` (stereo not drawn) showed a pIC50 [1] of 6.26.
For `Cn1cc(-c2cnc(N3CCC(C4c5c(F)cccc5-c5cncn54)CC3)nc2)cn1` (stereo not drawn), the pIC50 [1] was 6.49, the pIC50 [2] was 6.95 and the pIC50 [3] was 6.24.
In the case of `Cc1cc(-c2cnn(C)c2)ccc1N1CCC(C2c3c(F)cccc3-c3cncn32)CC1` (stereo not drawn), the pIC50 [1] was 6.16, the pIC50 [2] was 7.70 and the pIC50 [3] was 6.65.
With `Cn1cc(-c2ccc(N3CCC([C@H]4c5c(F)cccc5-c5cncn54)CC3)cc2)cn1` the fraction unbound [4] was 0.004, the AUC at 24 h [5] was 1340 ng·h/mL and the inhibition in vivo at 50 mg/kg (MC-38 [6]) was 78%. For the same compound, the half-life [7] was 6.49 h, the fraction unbound [8] was 0.008 and the bioavailability [9] was 60.3%. It also gave an AUC at 24 h [10] of 29100 ng·h/mL, an AUC at 24 h [11] of 6130 ng·h/mL and a bioavailability [12] of 27.3%. The half-life [13] was 1.22 h, the fraction unbound at 4 h [14] was 0.003 and the half-life [15] was 4.55 h. For the same compound, the inhibition in vivo at 20 mg/kg (MC-38 [16]) was 39%, the half-life [17] was 2.37 h and the Cmax [18] was 1850 ng/mL. For the same compound, the TGI (MC-38 [19]) was >90%, the half-life [20] was 2.45 h and the Activity (Mus musculus) was 57%. For the same compound, the Cmax [21] was 166 ng/mL, the Cmax [22] was 3600 ng/mL and the bioavailability [23] was 59.6%.
`Fc1cccc2c1C(C1CCCC1)n1cncc1-2` (stereo not drawn) gave a pIC50 [1] of 5.91, a pIC50 [2] of 6.12 and a pIC50 [3] of 7.02.
Work on `Fc1cccc2c1C(c1ccccc1)n1cncc1-2` (stereo not drawn) yielded a pIC50 [2] of 5.56 and a pIC50 [3] of 6.43.
For `Fc1cccc2c1C(C1CCOCC1)n1cncc1-2` (stereo not drawn), the pIC50 [1] was 5.27, the pIC50 [2] was 6.01 and the pIC50 [3] was 6.72.
`Fc1cccc2c1C(C1CCN(c3nc4ccccc4s3)CC1)n1cncc1-2` (stereo not drawn) gave a pIC50 [1] of 6.36, a pIC50 [2] of 7.72 and a pIC50 [3] of 6.71.
`Fc1cccc2c1C(C1CCN(c3ccc(-c4ccncc4)cc3)CC1)n1cncc1-2` (stereo not drawn) showed a pIC50 [1] of 6.55, a pIC50 [2] of 7.48 and a pIC50 [3] of 6.45.
`Cn1ccc2ccc(N3CCC(C4c5c(F)cccc5-c5cncn54)CC3)cc21` (stereo not drawn) showed a pIC50 [1] of 6.69, a pIC50 [2] of 7.57 and a pIC50 [3] of 6.42.
In the case of `Fc1cccc2c1C(Cc1ccccc1)n1cncc1-2` (stereo not drawn), the pIC50 [2] was 5.56 and the pIC50 [3] was 6.10.
In the case of `Cn1cc(-c2cccc(N3CCC(C4c5c(F)cccc5-c5cncn54)CC3)c2)cn1` (stereo not drawn), the pIC50 [3] was 6.19.
`Fc1cccc2c1C(C1CCCCC1)n1cncc1-2` (stereo not drawn) showed a pIC50 [1] of 6.25, a pIC50 [2] of 6.97 and a pIC50 [3] of 7.07.
In the case of `O=C(c1ccccc1)N1CCC(C2c3c(F)cccc3-c3cncn32)CC1` (stereo not drawn), the pIC50 [2] was 5.45 and the pIC50 [3] was 5.89.
For `O[C@H](C[C@H]1c2c(F)cccc2-c2cncn21)[C@H]1CC[C@H](O)CC1` [NAVOXIMOD], the pIC50 [3] was 6.61.
